From ChEMBL document CHEMBL1122270, “N-(4-substituted-thiazolyl)oxamic acid derivatives, a new series of potent, orally active antiallergy agents” (1983)

Columns and labels:
Type in all cases: functional
Rattus norvegicus [1] = assay: Antiallergic activity by rat passive cutaneous anaphylaxis (PCA) assay when administered per orally; conditions: po
Procedure, shortened: (§1)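 Rats were passively sensitized intradermally with diluted reaginic anti-ovalbumin serum 24 h before challenge. Compound was suspended in 1% acacia and dosed by oral feeding needle at 1 mL/kg. After 20-30 min, rats were challenged with 0.02 mg ovalbumin in 0.5 mL 2% Evans Blue. Blued areas were measured 30 min after challenge. Six rats per dose; ED50 is 50% area reduction from control, with 95% confidence limits.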

Rattus norvegicus [2] = assay: antiallergic activity by rat passive cutaneous anaphylaxis (PCA) assay when administered iv
Procedure, shortened: (§2)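 Male rats sensitized by id injection of diluted rat anti-ovalbumin reaginic serum (0.1 mL each side of shaved back). 24 h later, compound in saline was mixed with 5 mg ovalbumin in 0.5 mL 2% Evans Blue and given iv at 1 mL/kg. Blued-spot diameters were read 30 min later. Six rats per group; ED50 is 50% area reduction versus control, with 95% confidence limits.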

Rattus norvegicus [3] = assay: Antiallergic activity by rat passive cutaneous anaphylaxis (PCA) assay when administered per orally;value ranges between (0.7-1.6); conditions: po; procedure, shortened: as §1
Rattus norvegicus [4] = assay: Antiallergic activity by rat passive cutaneous anaphylaxis (PCA) assay when administered iv;value ranges between (0.01-0.04.); procedure, shortened: as §2
Rattus norvegicus [5] = assay: Antiallergic activity by rat passive cutaneous anaphylaxis (PCA) assay when administered per orally;value ranges between (1.3-23).; conditions: po; procedure, shortened: as §1
Rattus norvegicus [6] = assay: Antiallergic activity by rat passive cutaneous anaphylaxis (PCA) assay when administered per orally;value ranges between (1.0-6.6).; conditions: po; procedure, shortened: as §1
Rattus norvegicus [7] = assay: Antiallergic activity by rat passive cutaneous anaphylaxis (PCA) assay when administered perorally; value ranges between […]; conditions: po; procedure, shortened: as §1
Rattus norvegicus [8] = assay: Antiallergic activity by rat passive cutaneous anaphylaxis (PCA) assay when administered per orally;value ranges between (4.67-21.77); conditions: po; procedure, shortened: as §1
Rattus norvegicus [9] = assay: Antiallergic activity by rat passive cutaneous anaphylaxis (PCA) assay when administered perorally; conditions: po; procedure, shortened: as §1
Rattus norvegicus [10] = assay: Antiallergic activity by rat passive cutaneous anaphylaxis (PCA) assay when administered per orally;value ranges between (0.91-5.2); conditions: po; procedure, shortened: as §1
Rattus norvegicus [11] = assay: Antiallergic activity by rat passive cutaneous anaphylaxis (PCA) assay when administered per orally;value ranges between (3.44-9.04); conditions: po; procedure, shortened: as §1
Rattus norvegicus [12] = assay: Antiallergic activity by rat passive cutaneous anaphylaxis (PCA) assay when administered per orally;value ranges between (1.02-2.15).; conditions: po; procedure, shortened: as §1
Rattus norvegicus [13] = assay: Antiallergic activity by rat passive cutaneous anaphylaxis (PCA) assay when administered per orally;value ranges between( 0.5-2.9).; conditions: po; procedure, shortened: as §1
Rattus norvegicus [14] = assay: Antiallergic activity by rat passive cutaneous anaphylaxis (PCA) assay when administered per orally;value ranges between (0.18-1.48).; conditions: po; procedure, shortened: as §1

CCOC(=O)C(=O)Nc1nc(-c2cccc(OC)c2)cs1
ED50 (Rattus norvegicus [1]): ~20 mg/kg

CCOC(=O)C(=O)Nc1nc(-c2ccc(N3CCOCC3)cc2)cs1
ED50 (Rattus norvegicus [1]): > 100 mg/kg

COc1ccccc1-c1csc(NC(=O)C(=O)O)n1
ED50 (Rattus norvegicus [2]): > 1 mg/kg

O=C(O)C(=O)Nc1nc(-c2ccc(O)cc2)cs1
ED50 (Rattus norvegicus [2]): ~0.1 mg/kg
ED50 (Rattus norvegicus [1]): > 3 mg/kg

CCOC(=O)C(=O)Nc1nc(-c2ccc(O)cc2)cs1
ED50 (Rattus norvegicus [1]): ~15 mg/kg

CCOC(=O)C(=O)Nc1nc(-c2ccccn2)cs1
ED50 (Rattus norvegicus [1]): ~10 mg/kg

CCOC(=O)C(=O)Nc1nc(-c2ccc(Sc3ccccc3)cc2)cs1
ED50 (Rattus norvegicus [1]): > 3 mg/kg

CN(C)c1ccc(-c2csc(NC(=O)C(=O)O)n2)cc1
ED50 (Rattus norvegicus [3]): 1.1 mg/kg
ED50 (Rattus norvegicus [4]): 0.02 mg/kg

Cc1cc(C)c(-c2csc(NC(=O)C(=O)O)n2)c(O)c1.NCCO
ED50 (Rattus norvegicus [1]): > 10 mg/kg

CCOC(=O)C(=O)Nc1nc(-c2ccccc2OC)cs1
ED50 (Rattus norvegicus [2]): ~1 mg/kg
ED50 (Rattus norvegicus [1]): > 30 mg/kg

O=C(O)C(=O)Nc1ncc(-c2ccccc2)s1
ED50 (Rattus norvegicus [5]): 4.03 mg/kg
ED50 (Rattus norvegicus [2]): ~0.3 mg/kg

CCOC(=O)C(=O)Nc1nc(-c2ccc([N+](=O)[O-])cc2)cs1
ED50 (Rattus norvegicus [1]): > 100 mg/kg

CCOC(=O)C(=O)Nc1ncc(-c2ccccc2)s1
ED50 (Rattus norvegicus [1]): ~10 mg/kg

NCCO.O=C(O)C(=O)Nc1nc(-c2cccc(O)c2)cs1
ED50 (Rattus norvegicus [2]): ~0.1 mg/kg
ED50 (Rattus norvegicus [1]): 3 mg/kg

CCOC(=O)C(=O)Nc1nc(-c2ccc(Oc3ccccc3)cc2)cs1
ED50 (Rattus norvegicus [1]): > 30 mg/kg

CCOC(=O)C(=O)Nc1nc(-c2ccc(O)c(C(C)=O)c2)cs1
ED50 (Rattus norvegicus [6]): 2.6 mg/kg

CCOC(=O)C(=O)Nc1nc(-c2ccccc2O)cs1
ED50 (Rattus norvegicus [7]): 8.2 mg/kg

CCOC(=O)C(=O)Nc1nc(C)c(C)s1
ED50 (Rattus norvegicus [1]): > 10 mg/kg

CCOC(=O)c1ccc(-c2csc(NC(=O)C(=O)OC)n2)cc1
ED50 (Rattus norvegicus [1]): > 10 mg/kg

CCOC(=O)C(=O)Nc1nc(-c2cc(OC)c(OC)c(OC)c2)cs1
ED50 (Rattus norvegicus [8]): 14.5 mg/kg

CCOC(=O)C(=O)Nc1ccc(-c2csc(NC(=O)C(=O)OCC)n2)cc1
ED50 (Rattus norvegicus [1]): > 30 mg/kg

COc1ccc(OC)c(-c2csc(NC(=O)C(=O)O)n2)c1.NCCO
ED50 (Rattus norvegicus [2]): ~0.3 mg/kg
ED50 (Rattus norvegicus [1]): ~7 mg/kg

NC(=O)C(=O)Nc1nc(-c2ccccc2)cs1
ED50 (Rattus norvegicus [9]): ~1 mg/kg

CCOC(=O)C(=O)Nc1nc(-c2ccco2)cs1
ED50 (Rattus norvegicus [10]): 2.2 mg/kg

NCCO.NCCO.O=C(O)C(=O)Nc1ccc(-c2csc(NC(=O)C(=O)O)n2)cc1
ED50 (Rattus norvegicus [1]): > 10 mg/kg

CCOC(=O)C(=O)Nc1nc(-c2cccnc2)cs1
ED50 (Rattus norvegicus [1]): ~10 mg/kg

CCOC(=O)C(=O)Nc1nc(-c2c(C)cc(C)cc2O)cs1
ED50 (Rattus norvegicus [1]): ~10 mg/kg

COc1cc(-c2csc(NC(=O)C(=O)O)n2)cc(OC)c1OC.NCCO
ED50 (Rattus norvegicus [11]): 5.8 mg/kg
ED50 (Rattus norvegicus [2]): 1 mg/kg

NC(=O)C(=O)Nc1nc(-c2ccc3c(c2)OCCO3)cs1
ED50 (Rattus norvegicus [1]): > 30 mg/kg

NC(=O)C(=O)Nc1nc(-c2ccc3c(c2)CCCC3)cs1
ED50 (Rattus norvegicus [1]): > 10 mg/kg

COc1ccc(-c2csc(NC(=O)C(=O)O)n2)cc1OC
ED50 (Rattus norvegicus [12]): 1.48 mg/kg

CCOC(=O)C(=O)Nc1nc(-c2ccc(F)cc2)cs1
ED50 (Rattus norvegicus [1]): > 10 mg/kg

CCOC(=O)C(=O)Nc1nc(-c2ccc3c(c2)N(C(C)=O)c2ccccc2S3)cs1
ED50 (Rattus norvegicus [1]): > 10 mg/kg

CCOC(=O)C(=O)Nc1nc(-c2ccc3c(c2)CCCC3)cs1
ED50 (Rattus norvegicus [1]): > 10 mg/kg

CCOC(=O)C(=O)Nc1nc(-c2ccncc2)cs1
ED50 (Rattus norvegicus [13]): 1.2 mg/kg

CCOC(=O)C(=O)Nc1nc(-c2ccc3c(c2)Sc2ccccc2S3)cs1
ED50 (Rattus norvegicus [1]): > 10 mg/kg

Cc1sc(NC(=O)C(=O)O)nc1-c1ccc2c(c1)OCCO2
ED50 (Rattus norvegicus [14]): 0.5 mg/kg

O=C(O)C(=O)Nc1nc(-c2ccc(-c3ccccc3)cc2O)cs1
ED50 (Rattus norvegicus [1]): > 30 mg/kg

CCOC(=O)C(=O)Nc1nc(-c2ccc(-c3ccccc3)cc2O)cs1
ED50 (Rattus norvegicus [1]): > 10 mg/kg

CCOC(=O)C(=O)Nc1nc(-c2ccc(OC)cc2OC)cs1
ED50 (Rattus norvegicus [1]): > 30 mg/kg

CCOC(=O)C(=O)Nc1nc(-c2cc(OC)c(O)c(OC)c2)cs1
ED50 (Rattus norvegicus [1]): ~10 mg/kg
